ChEMBL document CHEMBL3045036, “Chemical composition, plant genetic differences, and antifungal activity of the essential oil of Helichrysum italicum G. Don ssp. microphyllum (Willd) Nym” (2003)
Values after ≈ are worked out from the molar mass of the structure shown.

Assays:
Type in all cases: functional
Zymoseptoria tritici = experiment: Fungicidal activity against Zymoseptoria tritici
Summary of the method: (§1)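 Broth microdilution MIC. Essential oil stock of 1 mg/mL was made in sterile broth with 50% ethanol, then serially diluted in 100 µL potato dextrose broth per well. Each well received 1 µL fungal suspension (~1 × 10^5 cells). Incubation matched the paper-disc test: several days at 24 °C. Growth and medium sterility were checked for each strain.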

Rhizoctonia solani = experiment: Fungicidal activity against Rhizoctonia solani; summary of the method: as §1
Fusarium graminearum = experiment: Fungicidal activity against Fusarium graminearum; summary of the method: as §1
[1] = test system: Fusarium oxysporum f. sp. lycopersici; experiment: Fungicidal activity against Fusarium oxysporum f. sp. Lycopersici; summary of the method: as §1
Botrytis cinerea = experiment: Fungicidal activity against Botryotinia fuckeliana; summary of the method: as §1
Pyricularia oryzae = experiment: Fungicidal activity against Magnaporthe oryzae; summary of the method: as §1
Phytophthora capsici = experiment: Fungicidal activity against Phytophthora capsici; summary of the method: as §1
Globisporangium ultimum = experiment: Fungicidal activity against Pythium ultimum; summary of the method: as §1
Athelia rolfsii = experiment: Fungicidal activity against Athelia rolfsii; conditions: Agroathelia rolfsii; summary of the method: as §1
Helminthosporium = experiment: Fungicidal activity against Helminthosporium oryzae; summary of the method: as §1
Cercospora beticola = experiment: Fungicidal activity against Cercospora beticola; summary of the method: as §1

SMILES: CCCCNC(=O)n1c(NC(=O)OC)nc2ccccc21 [BENOMYL]
- MIC (Zymoseptoria tritici): 0.6 µg/mL (≈ 2.07 µM)
- MIC (Rhizoctonia solani): 6.2 µg/mL (≈ 21.4 µM)
- MIC (Fusarium graminearum): 0.6 µg/mL (≈ 2.07 µM)
- MIC [1]: 1.5 µg/mL (≈ 5.17 µM)

SMILES: CCOC(=O)C1(C)OC(=O)N(c2cc(Cl)cc(Cl)c2)C1=O (stereo unspecified) [CHLOZOLINATE]
- MIC (Botrytis cinerea): 3.1 µg/mL (≈ 9.33 µM)

SMILES: CO/N=C(\C(=O)OC)c1ccccc1COc1ccccc1C [KRESOXYM-METHYL]
- MIC (Pyricularia oryzae): 1.5 µg/mL (≈ 4.79 µM)

SMILES: COCC(=O)N(c1c(C)cccc1C)C(C)C(=O)OC (stereo unspecified) [METALAXYL]
- MIC (Phytophthora capsici): 1.5 µg/mL (≈ 5.37 µM)
- MIC (Globisporangium ultimum): 0.6 µg/mL (≈ 2.15 µM)

SMILES: FC(F)C(F)(F)OCC(Cn1cncn1)c1ccc(Cl)cc1Cl (stereo unspecified) [TETRACONAZOLE]
- MIC (Athelia rolfsii): 25 µg/mL (≈ 67.2 µM)
- MIC (Helminthosporium): 0.1 µg/mL (≈ 0.269 µM)
- MIC (Cercospora beticola): 1.5 µg/mL (≈ 4.03 µM)
